In article PMC6139374 (Cell, 2018):
“And” between values parts separate entries of the source, which are not always exact repeats. Equal entries are not always repeated. Where no end group is shown, it is not given here. Side-chain parts run from the residue outwards. [ ]: non-standard residue; d: D form. Dap = NC[C@H](N)C(=O)O

Key:
[1] = tested on: GSK3 peptide substrate; assay: Radiometric kinase assay, steady-state kinetics of semisynthetic Akt1 forms; type: biochemical; conditions: for catalytic efficiency (kcat/Km), fold lower relative to A1: compared with pThr308/pSer473 form A1; for kcat/Km, within fold of that of A2: low kcat/Km, compared with non-C-terminally phosphorylated enzyme A2
[2] = biological target: FL-Akt1-pThr308/pSer473 (A1) (Homo sapiens, UniProt P31749); assay: Fluorescence anisotropy binding of soluble PIP3; conditions: fluorescein-labeled soluble PIP3 (di-C6), 50 nM
Summary of the method: (§1)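 Varying concentrations of semisynthetic full-length Akt1 were mixed with 50 nM fluorescein-labeled soluble PIP3 (di-C6). Buffer was 50 mM HEPES pH 7.5, 2 mM DTT, 0.05 mg/ml ovalbumin; incubated 30 min at room temperature. Fluorescence anisotropy was recorded at 23°C.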

[3] = biological target: T1, Akt1 PH domain (Homo sapiens, UniProt P31749); assay: Fluorescent binding assay of PIP3 with Mg addition; conditions: Mg addition up to 10 mM
[4] = biological target: pSer477,pThr479 Akt1 (A6) (Homo sapiens, UniProt P31749); assay: Kinase assay, effect of PIP3 on activity; type: biochemical; conditions: addition of excess soluble PIP3
[5] = biological target: non-phosphorylated FL-Akt1 (A9) (Homo sapiens, UniProt P31749); assay: Fluorescence anisotropy binding of soluble PIP3; conditions: fluorescein-labeled soluble PIP3, 50 nM
Summary of the method: as §1

[6] = biological target: non-C-terminally phosphorylated Akt1 (A2) (Homo sapiens, UniProt P31749); assay: Kinase assay, effect of phosphoinositides on activity; type: biochemical; conditions: 250 μM ATP, 20 μM GSK3 peptide, 10 mM MgCl2
Summary of the method: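 Also present: 250 μM ATP with 32P-γ-ATP and 20 μM biotinylated GSK3 peptide. Added either 400 μM DOPC vesicles with 5 mol% PIP3 or 20 μM soluble PI(3,4)P2 (di-C8). Product was captured on 30 kDa filters and counted by scintillation; runs done at least twice.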

[7] = biological target: FL-Akt1-pThr308/non-p C tail (A2) (Homo sapiens, UniProt P31749); assay: Fluorescence anisotropy binding of soluble PIP3; conditions: stated as nearly identical to the value for A1
Summary of the method: as §1

[8] = biological target: FL-Akt1-pThr308, pSer477,pThr479 (A6) (Homo sapiens, UniProt P31749); assay: Fluorescence anisotropy binding of soluble PIP3
Summary of the method: as §1

[9] = biological target: FL-Akt1-pThr308/pSer473 (A1) and FL-Akt1-pThr308/2pSer477,Thr479 (A6) (Homo sapiens, UniProt P31749); assay: Kinase inhibition assays with Akt inhibitors; type: biochemical; conditions: 250 μM ATP, 20 μM GSK3 peptide
[10] = biological target: T1, Akt1 PH domain; assay: Competition binding assay displacing fluorescein-labeled PIP3; conditions: competition with fluorescein-labeled PIP3
Summary of the method: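 Competition format: 50 nM fluorescein-labeled soluble PIP3 with 1 μM Akt PH domain and varied unlabeled soluble phosphoinositide competitor (PIP3 di-C6 or PI(3,4)P2 di-C8). Buffer was 50 mM HEPES pH 7.5, 2 mM DTT, 0.05 mg/ml ovalbumin; incubated 30 min at room temperature, then fluorescence anisotropy read. Sigmoidal fit gave IC50, converted to Ki using free labeled ligand, free PH domain and probe Kd.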

[11] = biological target: non-C-terminally phosphorylated Akt1, C-terminally labeled with fluorescein (human) (UniProt P31749); assay: fluorescence polarisation
[12] = biological target: Akt1 (human, UniProt P31749 1-480); assay: kinase inhibition assay
Sequence of Akt1 (P31749 whole entry): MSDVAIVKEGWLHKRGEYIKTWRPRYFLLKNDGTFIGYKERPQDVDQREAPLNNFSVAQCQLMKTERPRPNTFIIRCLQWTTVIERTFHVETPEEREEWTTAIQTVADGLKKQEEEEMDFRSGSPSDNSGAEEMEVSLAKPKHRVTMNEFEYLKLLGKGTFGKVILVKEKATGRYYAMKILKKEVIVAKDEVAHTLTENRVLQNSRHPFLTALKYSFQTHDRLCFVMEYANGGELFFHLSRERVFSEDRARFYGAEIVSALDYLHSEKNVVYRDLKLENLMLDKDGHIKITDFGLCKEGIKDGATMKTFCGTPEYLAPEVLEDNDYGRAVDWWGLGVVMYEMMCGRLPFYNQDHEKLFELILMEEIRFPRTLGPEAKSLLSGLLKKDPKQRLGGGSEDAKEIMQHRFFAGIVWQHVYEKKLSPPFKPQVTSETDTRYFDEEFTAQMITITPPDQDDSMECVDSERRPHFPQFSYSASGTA

Sequence of FL-Akt1-pThr308, pSer477,pThr479 (A6) (P31749 whole entry): as above
Sequence of non-C-terminally phosphorylated Akt1 (A2) (P31749 whole entry): as above
Sequence of FL-Akt1-pThr308/pSer473 (A1) and FL-Akt1-pThr308/2pSer477,Thr479 (A6) (P31749 whole entry, the tested form may be a part): as the sequence (P31749 whole entry) above
T1 sequence (P31749 1-121): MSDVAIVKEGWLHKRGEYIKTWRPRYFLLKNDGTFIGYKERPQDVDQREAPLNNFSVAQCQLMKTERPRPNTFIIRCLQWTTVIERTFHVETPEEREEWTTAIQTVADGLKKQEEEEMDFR
Sequence of FL-Akt1-pThr308/pSer473 (A1) (P31749 whole entry): as the sequence (P31749 whole entry) above
Sequence of pSer477,pThr479 Akt1 (A6) (P31749 whole entry): as above
Sequence of non-phosphorylated FL-Akt1 (A9) (P31749 whole entry): as above
Sequence of FL-Akt1-pThr308/non-p C tail (A2) (P31749 whole entry): as above

## A1: semisynthetic full-length Akt1, pThr308/pSer473
[1]; A1 vs A4
  catalytic efficiency, fold larger than that of Asp473 form A4: > 100 fold and 100 fold
[1]; pThr308 set of full-length Akt1, v/[E] vs [ATP]
  kcat/Km, fold greater than that of A2: about 500 fold

## phosphatidyl inositol 3,4,5-triphosphate [soluble PIP3]
[2]
  Kd: ~200 nM
[3]
  increase of Kd on Mg addition: ~ 3 fold
[4]
  effect on catalytic activity of A6: minimally impacted
[5]
  Kd: 90 nM
[6]
  stimulation of enzymatic activity of A2: did not stimulate
[7]
  Kd: ~200 nM
[8]; A6 vs A1 or A2, weakened binding
  Kd, fold greater than for A1 or A2: 4 fold
[8]; fluorescein-labeled soluble PIP3, 50 nM
  Kd: 800 nM

## A6: full-length Akt1 pThr308 with pSer477/pThr479
[1]
  catalytic efficiency (kcat/Km), fold lower relative to A1: 8 fold

## A12: R144A point mutation in the context of pSer473 Akt1
[1]
  catalytic efficiency (kcat/Km), fold lower relative to A1: ~ 50 fold

## A5: full-length Akt1 pThr308, triply phosphorylated C-tail form
[1]; compared with pSer473 form A1
  activity, fold more active than A1: ~ 2 fold

## A4: full-length Akt1 pThr308, Asp473 form
[1]
  kcat/Km, within fold of that of A2: ≤ 3 fold

## A8: full-length Akt1 pThr308, pSer479 form as printed
[1]
  kcat/Km, within fold of that of A2: ≤ 3 fold

## NC1(c2ccc(-c3nc4ccn5c(=O)[nH]nc5c4cc3-c3ccccc3)cc2)CCC1 [MK2206]
[9]
  sensitivity of A6 relative to A1 to the inhibitor: distinct sensitivities

## A3: full-length Akt1 pSer473 form lacking phosphorylation at Thr308
[1]
  catalytic efficiency (kcat/Km), fold lower relative to A1: 500 fold

## CC(C)NC[C@@H](C(=O)N1CCN(c2ncnc3c2[C@H](C)C[C@H]3O)CC1)c1ccc(Cl)cc1 [GDC0068]
[9]; Ki lower for A1, higher for A6
  apparent Ki ratio, A6 relative to A1: 8 fold

## CCCCCCCC(=O)OC[C@H](COP(=O)(O)O[C@H]1[C@H](O)[C@@H](O)[C@H](OP(=O)(O)O)[C@@H](OP(=O)(O)O)[C@H]1O)OC(=O)CCCCCCC [soluble PI(3,4)P2]
[10]
  binding to Akt1 PH domain: high affinity
[6]
  stimulation of enzymatic activity of A2: did not stimulate

## A7: full-length Akt1 pThr308, pSer477 form
[1]
  kcat/Km, within fold of that of A2: ≤ 3 fold

B1: GST-PDK1 (enzyme)
chain: MARTTSQLYDAVPIQSSVVLCSCPSPSMVRTQTESSTPPGIPGGSRQGPAMDGTAAEPRPGAGSLQHAQPPPQPRKKRPEDFKFGKILGEGSFSTVVLARELATSREYAIKILEKRHIIKENKVPYVTRERDVMSRLDHPFFVKLYFTFQDDEKLYFGLSYAKNGELLKYIRKIGSFDETCTRFYTAEIVSALEYLHGKGIIHRDLKPENILLNEDMHIQITDFGTAKVLSPESKQARANSFVGTAQYVSPELLTEKSACKSSDLWALGCIIYQLVAGLPPFRAGNEYLIFQKIIKLEYDFPEKFFPKARDLVEKLLVLDATKRLGCEEMEGYGPLKAHPFFESVTWENLHQQTPPKLTAYLPAMSEDDEDCYGNYDNLLSQFGCMQVSSSSSSHSLSASDTGLPQRSGSNIEQYIHDLDSNSFELDLQFSEDEKRLLLEKQAGGNPWHQFVENNLILKMGPVDKRKGLFARRRQLLLTEGPHLYYVDPVNKVLKGEIPWSQELRPEAKNFKTFFVHTPNRTYYLMDPSGNAHKWCRKIQEVWRQRYQSHPDAAVQ
[11]
  Kd: 200 nM

## GRPRTT[Dap]([Ac-ATP‑γS])FAE [GSK3 peptide-ATP conjugate bisubstrate analog]
[12]
  Ki: 3600 nM

B2: A16: Δ143-Akt1-pThr308 construct possessing Asp473 (protein, UniProt P31749 1-480, looked up, variant del1-143 S473D)
RAC-alpha …: RVTMNEFEYLKLLGKGTFGKVILVKEKATGRYYAMKILKKEVIVAKDEVAHTLTENRVLQNSRHPFLTALKYSFQTHDRLCFVMEYANGGELFFHLSRERVFSEDRARFYGAEIVSALDYLHSEKNVVYRDLKLENLMLDKDGHIKITDFGLCKEGIKDGATMKTFCGTPEYLAPEVLEDNDYGRAVDWWGLGVVMYEMMCGRLPFYNQDHEKLFELILMEEIRFPRTLGPEAKSLLSGLLKKDPKQRLGGGSEDAKEIMQHRFFAGIVWQHVYEKKLSPPFKPQVTSETDTRYFDEEFTAQMITITPPDQDDSMECVDSERRPHFPQFDYSASGTA
modifications: pThr308
[1]; Δ143-Akt1-pThr308 constructs A15-A18
  kcat/Km, within fold of each other: ≤ 3 fold
